# p47phox inh – inhibitors of human p47phox binding. 220,000 tested, 0.53% active. p47phox/p22phox peptide binding, fluorescence polarization, 2 h. P14598. AID 1274. inhibition, % at 24.7 µM;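 active means inhibition above about 30%, limit read from the data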;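 further: 0% = p47phox with labelled peptide and 100% = labelled peptide alone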
# HSV augment – increases HSV replication in cells | HSV replication augmentation in cells, fold increase | maximum fold increase | 220,000 tested, 0.005% active | AID 1956; in the data active means maximum fold increase above about 1.5; inconclusive means no clear call, values can overlap the other calls; tested in PC3 cells
# ABCB1 inh – blocks JC-1 efflux by human ABCB1 transporter; CCRF-Adr cells, flow cytometry; P08183; 190,000 tested, 0.067% active; inhibition, % at 6.6 µM; AID 1326; in the data active means inhibition above about 40%;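 further: 0% = vehicle and 100% = reference inhibitor; higher value means more JC-1 retained so stronger ABCB1 efflux block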
# Arbovirus inh – blocks arbovirus infection. 200,000 tested, 0.37% active. inhibition, % at 10 µM. AID 1251. arbovirus infection cell-based antiviral screen; in the data active means inhibition above about 30%
# ABCG2 block – blocks JC-1 efflux by human ABCG2 transporter; Q9UNQ0; IgMXP3 cells, flow cytometry; inhibition, % at 6.6 µM; 190,000 tested, 0.1% active;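 active means inhibition above 80%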;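 further: 0% = DMSO and 100% = nicardipine control wells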
#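 Test system: ABCG2 IgMXP3 and barcoded ABCB1 CCRF-Adr cell mix; Schedule: cells with compound and JC-1, 10 min at 25 °C, rotating, no wash; Technique: flow cytometry of retained JC-1 fluorescence; Measure: % inhibition of efflux relative to nicardipine and DMSO; Controls: nicardipine high and DMSO low controls.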
# Furin inh – human furin inhibition; purified furin, fluorogenic substrate cleavage; inhibition, % at 20 µM or 30 µM; 220,000 tested, 0.061% active; AID 463115; in the data active means inhibition above about 25%
# Target sequence (P09958 108-714 limits assumed): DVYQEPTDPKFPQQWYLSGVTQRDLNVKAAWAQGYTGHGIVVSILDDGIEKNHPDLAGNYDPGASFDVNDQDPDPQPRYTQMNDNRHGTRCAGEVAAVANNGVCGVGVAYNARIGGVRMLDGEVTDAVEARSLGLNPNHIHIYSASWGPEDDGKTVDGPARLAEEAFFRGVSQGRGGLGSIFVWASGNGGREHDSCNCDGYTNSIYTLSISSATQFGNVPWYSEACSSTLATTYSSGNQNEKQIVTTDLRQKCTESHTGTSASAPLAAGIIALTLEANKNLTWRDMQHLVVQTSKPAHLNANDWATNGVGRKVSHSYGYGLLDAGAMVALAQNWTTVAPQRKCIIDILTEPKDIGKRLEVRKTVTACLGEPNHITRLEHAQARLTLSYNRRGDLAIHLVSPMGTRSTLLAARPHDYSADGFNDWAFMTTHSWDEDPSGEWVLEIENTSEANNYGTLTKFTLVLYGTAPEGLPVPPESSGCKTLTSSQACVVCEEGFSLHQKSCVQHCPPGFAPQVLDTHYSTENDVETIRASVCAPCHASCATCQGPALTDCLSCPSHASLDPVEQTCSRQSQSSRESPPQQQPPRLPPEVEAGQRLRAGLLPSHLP
# * hit, by the source's call; i = inactive; ? = inconclusive; . = no result shown; + = active, no number. Hits are enriched below; roughly 0.95% of the tested compounds scored in any of these assays.
SMILES,p47phox inh,HSV augment,ABCB1 inh,Arbovirus inh,ABCG2 block,Furin inh
O=C(COC(=O)Cc1cccc(C(F)(F)F)c1)NCC1CCCO1 (stereo not drawn),65*,i,0,2,-1,1
O=C(N/N=C\c1ccc(Cl)cc1)C1=NOC2COC3(CCN(c4ccc([N+](=O)[O-])cc4)CC3)OCC12 (stereo not drawn),-27,i,.,.,.,-17
O=c1c(-c2ccccc2)c[nH]n1-c1cccc([N+](=O)[O-])c1,-7,i,1,35*,8,-3
O=C(Nc1ccc2c(c1)OCCO2)Nc1ccc2c(c1)OCO2,-7,i,0,-17,-1,-31
O=C(NNC(=O)c1cccs1)c1ccc([N+](=O)[O-])cc1,-3,i,0,35*,2,-4
Cc1cccc(Nc2nnc(SC/C(O)=C(\C#N)c3nc4ccccc4[nH]3)s2)c1C,-59,i,-5,29,-13,-18
C=CCNC(=O)c1onc(CSc2cccc(OC)c2)c1C(=O)O,32*,i,0,-2,0,-6
Oc1ccccc1CN1CCC(C(O)(c2ccccc2)c2ccccc2)CC1,3,i,11,4,4,-29
Cc1ccc(C(NC(=O)N2CCOCC2)C(Cl)Cl)cc1F (stereo not drawn),-2,i,-1,-10,-10,-33
CCCCNC(=O)N1CCN(Cc2ccc(F)cc2)CC1,-2,i,0,1,4,-17
CCOP(=O)(OCC)C(Nc1ccccc1)c1ccccc1C(F)(F)F (stereo not drawn),-12,i,.,.,.,-7
Cc1ccc2nc(N3C(=O)C(O)=C(C(=O)c4cc5ccccc5o4)C3c3cccs3)sc2c1 (stereo not drawn),-125,.,0,32*,0,-5
CCOc1ccc(N(CC(=O)N2CCN(c3ccccc3)CC2)S(=O)(=O)c2c(C)noc2C)cc1,43*,i,1,19,3,-21
CCN(CC)C(=S)NC(=O)Cc1ccccc1,-10,i,0,7,-1,-25
Cc1cc2c(s1)c1cnn(CC(=O)NCCc3ccccc3)c(=O)c1n2C,30*,i,1,-21,21,-32
Cc1nc(NC(=O)c2cccc(-c3cc4ccccc4oc3=O)c2)ccc1Br,41*,i,0,-12,36,-28
Cc1ccc(S(=O)(=O)CCSc2cccc(C(=O)Nc3ccccc3C(=O)O)c2)cc1,-29,i,0,44*,-2,6
COc1ccc(C(=O)NCC(C)(C)SCc2c(C)cc(C)cc2C)cc1,-1,i,1,46*,6,-23
Cc1ccc2nc(NC(=O)C3=NN(c4ccccc4)C(=O)CC3)sc2c1,-30,i,1,60*,5,10
CC[n+]1cc(-c2ccccc2)nc(N2CCOCC2)n1,39*,.,0,-2,2,-7
C=C1CCN(c2ccc(C(=O)NCCC)cc2[N+](=O)[O-])CC1,.,i,.,.,.,.
CC(C)Cc1nn2c(N)c(/C=C3\C=Nc4ccccc43)c(=O)nc2s1,-56,i,-1,37*,-2,-21
Cc1cccc(C(=O)O/N=C2\CCSc3ccc(C)cc32)c1,94*,i,0,-1,0,-17
Cc1c(C(=O)Oc2ccc(-c3cnc4ccccc4n3)cc2)cccc1[N+](=O)[O-],17,i,-1,-10,27,-13
Cn1cccc1Cc1nnc(SCC(N)=O)n1CCc1ccccc1,89*,i,1,4,4,-14
SMILES,p47phox inh,HSV augment,ABCB1 inh,Arbovirus inh,ABCG2 block,Furin inh
N#C/C(=C\N1CCN(Cc2ccc3c(c2)OCO3)CC1)c1nc2ccccc2s1,-93,i,13,-4,16,7
CC1=C[C@H]2OC(=O)[C@@H](C)[C@H]2C[C@@H]2[C@H]1C[C@@H](O)[C@@]2(C)O,-4,i,.,.,.,3
O=C(CN1CCC(NC(=O)c2ccccc2)CC1)NCc1ccccc1F,-12,i,0,-5,2,-4
C/C(CC(=O)NCCN1CCOCC1)=N\NC(=O)c1ccncc1,-4,i,.,.,.,-23
NC(=O)CC1C(=O)N(c2ccc(F)cc2)C(=O)N1NC(=O)CCc1ccccc1 (stereo not drawn),0,i,1,6,5,-10
Cc1ccc(C(=O)Nc2c(C)n(C)n(-c3ccccc3)c2=O)cc1S(=O)(=O)N1CCOCC1,.,i,.,.,.,-20
COCCn1c(SC(C)C(=O)Nc2ncc(Cl)cc2Cl)nc2ccccc21 (stereo not drawn),-2,i,3,31*,23,-25
Cc1cc(C(C)(C)C)ccc1OCCCCN1CCCC1,-9,i,0,-2,5,-16
O=C(NCCN1C(=O)S/C(=C\c2cccnc2)C1=O)C1=NN(c2ccccc2)C(=O)CC1,-9,i,1,-5,3,-19
O=S(=O)(c1ccc(Cl)cc1)N1CCN(S(=O)(=O)N2CCCCCC2)CC1,-7,i,1,-5,3,-18
CC(C)CN1C(=O)c2ccc(C(=O)Nc3ccncc3)cc2C1=O,-10,i,1,1,5,-16
COC(=O)c1ccc2c(=O)n(Cc3ccco3)c(SCC(=O)Nc3ccccc3Cl)nc2c1,46*,i,1,-13,2,-14
COC(=O)c1cccc(Cn2nnc3ccccc3c2=O)c1,114*,i,0,1,0,-21
CCN1c2ccccc2N(C)C1(C)c1ccccc1 (stereo not drawn),63*,i,-1,-1,0,3
CC#CCN(CC#CC)S(=O)(=O)c1ccc(S(=O)(=O)N2CCOCC2)cc1,194*,i,1,2,3,2
O=C(CSc1nccc(=O)[nH]1)N1N=C2/C(=C/c3ccco3)CCCC2C1c1ccco1 (stereo not drawn),-12,i,-1,49*,-1,-14
CCCc1cc(=O)n2[nH]cnc2n1,32*,i,0,6,0,-13
CCOc1ncnc2c1sc1nc(C)cc(C)c12,6,i,.,.,.,-5
O=c1oc2cc(O)ccc2cc1-c1nc2c(s1)CCc1ccccc1-2,-35,?,138*,-18,+,-33
CC(C)(C)C(=O)Nc1cccc(OC(F)(F)C(F)Cl)c1 (stereo not drawn),-3,i,0,-3,1,-27
COc1ccc(C2C(C(=O)c3ccccc3)=C(C)Nc3nc4ccccc4n32)cc1OC (stereo not drawn),34*,.,1,-6,3,-17
CC[C@@H]1CC=C[C@H]2[C@H]1C(=O)N(Cc1ccccc1)[C@H]2c1cc(C)ccc1F,-11,i,.,.,.,-5
Cc1nn(Cc2ccc(Br)cc2)c(C)c1NC(=O)c1nn(C)cc1Cl,-6,i,0,8,-1,-15

# From PubChem
